Results as given in ChEMBL document CHEMBL1777725, “New class of potent antitumor acylhydrazone derivatives containing furan” (Eur J Med Chem, 2010).

How the values were obtained:
KB [1] = experiment: Growth inhibition of human KB cells at 10 uM after 48 hrs by SRB assay; assay type: functional; conditions: read-out: GI
Summary of the method: (§1)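 Exponentially growing cells at 1–2.5 ×10⁴ cells/mL, in humidified 5% CO₂, were seeded into 96-well plates. After 24 h, medium containing compound at various concentrations was added, and cells were incubated 48 h. Controls received RPMI-1640 medium only. Viable cell number was read by MTT at 570 nm for HL-60, and by SRB at 540 nm for Bel-7402, BGC-823 and KB.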

BGC-823 [2] = experiment: Growth inhibition of human BGC823 cells at 10 uM after 48 hrs by SRB assay; assay type: functional; conditions: BGC-823, 48 h, read-out: GI; summary of the method: as §1
HL-60 = experiment: Growth inhibition of human HL60 cells at 10 uM after 48 hrs by MTT assay; assay type: functional; conditions: HL-60, 48 h, read-out: GI; summary of the method: as §1
Bel-7402 [3] = experiment: Growth inhibition of human Bel7402 cells at 10 uM after 48 hrs by SRB assay; assay type: functional; conditions: Bel-7402, 48 h, read-out: GI; summary of the method: as §1
BGC-823 [4] = experiment: Antitumor activity against human BGC823 cells after 48 hrs by SRB assay; assay type: functional, cell-based; conditions: BGC-823, 48 h; summary of the method: as §1
Bel-7402 [5] = experiment: Antitumor activity against human Bel7402 cells after 48 hrs by SRB assay; assay type: functional, cell-based; conditions: Bel-7402, 48 h; summary of the method: as §1
KB [6] = experiment: Antitumor activity against human KB cells after 48 hrs by SRB assay; assay type: functional, cell-based; summary of the method: as §1

| IC50 (BGC-823 [4]) | IC50 (Bel-7402 [5]) | IC50 (KB [6]) | SMILES | inhibition of growth at 10 µM (KB [1]) | inhibition of growth at 10 µM (BGC-823 [2]) | inhibition of growth at 10 µM (HL-60) | inhibition of growth at 10 µM (Bel-7402 [3]) |
| --- | --- | --- | --- | --- | --- | --- | --- |
| – | – | – | O=C(N/N=C/c1ccc(-c2ccc(Cl)cc2)o1)c1ccccc1 | 3.2% | 19.4% | 15.1% | -7.17% |
| – | – | – | Cc1cccc(/C=N/NC(=O)c2ccc(-c3ccccc3[N+](=O)[O-])o2)c1 | 10.3% | 31.4% | 9.54% | 6.66% |
| – | – | – | COc1ccccc1C(=O)N/N=C/c1ccc(-c2ccc(F)cc2F)o1 | 10.1% | 35.9% | 7.77% | 1.69% |
| – | – | – | O=C(N/N=C/c1ccc(Cl)cc1)c1ccc(-c2ccccc2F)o1 | 11.3% | 32.6% | 6.49% | 16.9% |
| 9.5 µM | 15.2 µM | 39 µM | O=C(N/N=C/c1ccc(-c2ccc(F)cc2)o1)c1ccccc1O | 84.6% | 71.5% | -2.08% | 81.6% |
| – | – | – | O=C(N/N=C/c1ccc(-c2cccc(F)c2)o1)c1ccc(Br)cc1 | 26% | 46.7% | 25.9% | 28.2% |
| 46.6 µM | 19.3 µM | 55.3 µM | O=C(N/N=C/c1ccc(-c2ccc(F)cc2F)o1)c1ccccc1O | 61.8% | 68.4% | -9.5% | 63.4% |
| – | – | – | O=C(N/N=C/c1ccc(-c2ccccc2F)o1)c1ccc(Cl)cc1 | 4.62% | 31.5% | 6.13% | 2.96% |
| – | – | – | O=C(N/N=C/c1ccccc1)c1ccc(-c2ccc(Cl)cc2)o1 | 17% | 33.7% | 25.8% | 2.28% |
| – | – | – | O=C(N/N=C/c1cccc(Br)c1)c1ccc(-c2ccccc2F)o1 | 26.5% | 43.6% | 27.6% | 12.5% |
| – | – | – | Cc1cccc(C(=O)N/N=C/c2ccc(-c3ccccc3[N+](=O)[O-])o2)c1 | 5.9% | 36.1% | 6.25% | 5.67% |
| – | – | – | O=C(N/N=C/c1ccccc1Cl)c1ccc(-c2ccc(F)cc2)o1 | 19.3% | 32% | -3.22% | 4.81% |
| 180 µM | 50.3 µM | > 40 µM | O=C(N/N=C/c1ccccc1O)c1ccc(-c2ccc(F)cc2)o1 | 53.9% | 74% | 13.1% | 40% |
| 81.6 µM | 24.6 µM | > 40 µM | COc1ccccc1/C=N/NC(=O)c1ccc(-c2ccc(F)cc2F)o1 | 59.5% | 66.8% | 27.4% | 53.1% |
| – | – | – | O=C(N/N=C/c1ccc(O)cc1)c1ccc(-c2ccc(F)cc2)o1 | 11% | 46.3% | 1.07% | 10.6% |
| 4.8 µM | 5 µM | 5.8 µM | COc1cccc2c1C(=O)c1c(O)c3c(c(O)c1C2=O)C[C@@](O)(C(=O)CO)C[C@@H]3O[C@H]1C[C@H](N)[C@H](O)[C@H](C)O1 [DOXORUBICIN] | – | – | – | – |
| 9.6 µM | 8.3 µM | > 40 µM | O=C(N/N=C/c1ccccc1O)c1ccc(-c2ccc(F)cc2F)o1 | 75.2% | 79.1% | 43.1% | 91.8% |
